According to ChEMBL document CHEMBL1938372, “Design and synthesis of conformationally constrained inhibitors of non-nucleoside reverse transcriptase” (J Med Chem, 2011):
Active and inactive are the calls of the source. The calls are words filed in the database; no cut-off is given here.

Tests used:
[1] = system: Human immunodeficiency virus; test: Antiviral activity against Human immunodeficiency virus harboring reverse transcriptase L100l mutant assessed as inhibition of viral replication; format: functional, organism-based
Method in brief: (§1)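 Phenosense cell culture assay against a panel of clinically derived RT mutant viruses in the presence of 10% FBS. IC50 is the compound concentration blocking 50% of viral replication. Each value is the average of two determinations.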

[2] = system: Human immunodeficiency virus; test: Antiviral activity against Human immunodeficiency virus harboring reverse transcriptase Y188L mutant assessed as inhibition of viral replication; format: functional, organism-based; method in brief: as §1
[3] = system: Human immunodeficiency virus; test: Antiviral activity against Human immunodeficiency virus harboring reverse transcriptase K103N mutant assessed as inhibition of viral replication; format: functional, organism-based; method in brief: as §1
[4] = system: Human immunodeficiency virus; test: Antiviral activity against Human immunodeficiency virus harboring reverse transcriptase K101E/Y181C/G190A triple mutant assessed as inhibition of viral replication; format: functional, organism-based; method in brief: as §1
[5] = system: Human immunodeficiency virus; test: Antiviral activity against Human immunodeficiency virus harboring reverse transcriptase Y181C mutant assessed as inhibition of viral replication; format: functional, organism-based; method in brief: as §1
[6] = Bioavailability in Sprague-Dawley rat at 10 mg/kg, po and 2 mg/kg, iv; format: ADME, organism-based; conditions: in vivo
Method in brief: (§2)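 PK in Sprague-Dawley rats (iv solution in DMSO via an indwelling jugular cannula, or oral suspension in aqueous methylcellulose/Methocel) and beagle dogs (iv and oral given crossover, same vehicles). Plasma levels by LC-MS. F from oral versus iv dose-normalized AUC. Average of at least two animals; rat values within 25% of the mean.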

[7] = system: Human immunodeficiency virus; test: Antiviral activity against Human immunodeficiency virus harboring reverse transcriptase G190A mutant assessed as inhibition of viral replication; format: functional, organism-based; method in brief: as §1
[8] = system: Human immunodeficiency virus; test: Antiviral activity against Human immunodeficiency virus expressing reverse transcriptase K103N mutant infected in human MT4 cells by p24 antigen assay in the presence of 10% FBS; format: functional; conditions: Human immunodeficiency virus 1, MT4; read-out: CIC95
Method in brief: (§3)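 Antiviral spread assay in MT-4 human T-lymphoid cells kept in RPMI 1640 with 10% FBS. Value is the CIC95, the concentration inhibiting virus replication by >95%. Reported as the geometric mean of at least two determinations, all within 2-fold of the mean. Cytotoxicity was checked up to the assay upper limit of 8.3 μM.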

[9] = Inhibition of Human immunodeficiency virus reverse transcriptase by SPA assay
[10] = Half life in Beagle dog at 2 mg/kg, po and 1 mg/kg, iv; format: ADME, organism-based, Canis lupus familiaris; conditions: in vivo; method in brief: as §2
[11] = system: Human immunodeficiency virus; test: Antiviral activity against Human immunodeficiency virus harboring reverse transcriptase V106A/G190A/F227L triple mutant assessed as inhibition of viral replication; format: functional, organism-based; method in brief: as §1
[12] = Plasma clearance in Sprague-Dawley rat at 10 mg/kg, po and 2 mg/kg, iv; format: ADME, organism-based; method in brief: as §2
[13] = Plasma clearance in Beagle dog at 2 mg/kg, po and 1 mg/kg, iv; format: ADME, organism-based, Canis lupus familiaris; method in brief: as §2
[14] = system: Human immunodeficiency virus; test: Antiviral activity against multidrug-resistant Human immunodeficiency virus assessed as inhibition of viral replication; format: functional, organism-based; method in brief: as §1
[15] = system: Human immunodeficiency virus; test: Antiviral activity against Human immunodeficiency virus expressing wild type reverse transcriptase infected in human MT4 cells by p24 antigen assay in the presence of 10% FBS; format: functional; conditions: Human immunodeficiency virus 1, MT4; read-out: CIC95
Method in brief: (§4)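 MT-4 human T-lymphoid cells in RPMI 1640 with either 10% FBS or 50% NHS; CIC95 taken as the concentration inhibiting virus spread/replication by >95%. Geometric mean of at least two determinations, individual values within 2-fold; SEM given when ≥3 determinations.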

[16] = Volume of distribution in Sprague-Dawley rat at 10 mg/kg, po and 2 mg/kg, iv; format: ADME, organism-based; conditions: in vivo; method in brief: as §2
[17] = system: Human immunodeficiency virus; test: Antiviral activity against wild type Human immunodeficiency virus assessed as inhibition of viral replication; format: functional, organism-based
Canis familiaris [18] = test: Dose normalised AUC in Beagle dog at 2 mg/kg, po by LC-MS analysis; format: ADME, organism-based, Canis lupus familiaris; design: dose 2 mg/kg, route oral; conditions: in vivo; method in brief: as §2
MT4 = test: Cytotoxicity against human MT4 cells up to 8.3 uM; format: cell-based
Method in brief: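 MT-4 cells in RPMI 1640 with 10% FBS or 50% NHS, run alongside the antiviral CIC95 assay; cytotoxicity checked up to the assay upper limit of 8.3 μM.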

[19] = target: Human immunodeficiency virus type 1 reverse transcriptase (Human immunodeficiency virus 1, UniProt Q72547, Y181C); test: Inhibition of Human immunodeficiency virus reverse transcriptase Y181C mutant by SPA assay
Method in brief: (§5)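 Recombinant HIV-1 RT polymerase scintillation proximity assay run with mutant enzyme, reported as Ki (nM). Values are geometric means of at least two determinations, each within 2-fold of the mean; SEM is given where there were ≥3 determinations.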

[20] = Bioavailability in Beagle dog at 2 mg/kg, po and 1 mg/kg, iv; format: ADME, organism-based, Canis lupus familiaris; conditions: in vivo; method in brief: as §2
[21] = system: Human immunodeficiency virus; test: Antiviral activity against Human immunodeficiency virus harboring reverse transcriptase K103N/P225H double mutant assessed as inhibition of viral replication; format: functional, organism-based; method in brief: as §1
[22] = Solubility of the compound in water at pH 2; format: physicochemical
Method in brief: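 Water solubility of the solid compound measured at pH 2 and at pH 7.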

[23] = system: Human immunodeficiency virus; test: Antiviral activity against Human immunodeficiency virus harboring reverse transcriptase K103N/Y181C/G190A triple mutant assessed as inhibition of viral replication; format: functional, organism-based; method in brief: as §1
[24] = system: Human immunodeficiency virus; test: Antiviral activity against Human immunodeficiency virus harboring reverse transcriptase K101E/G190A double mutant assessed as inhibition of viral replication; format: functional, organism-based; method in brief: as §1
[25] = Volume of distribution in Beagle dog at 2 mg/kg, po and 1 mg/kg, iv; format: ADME, organism-based, Canis lupus familiaris; conditions: in vivo; method in brief: as §2
[26] = system: Human immunodeficiency virus; test: Antiviral activity against Human immunodeficiency virus harboring reverse transcriptase G190S mutant assessed as inhibition of viral replication; format: functional, organism-based; method in brief: as §1
[27] = system: Human immunodeficiency virus; test: Antiviral activity against Human immunodeficiency virus harboring reverse transcriptase L100l/K103N/P225P/H triple mutant assessed as inhibition of viral replication; format: functional, organism-based; method in brief: as §1
Rattus norvegicus = test: Dose normalised AUC in Sprague-Dawley rat at 10 mg/kg, po by LC-MS analysis; format: ADME, organism-based; design: dose 10 mg/kg, route oral; conditions: in vivo; method in brief: as §2
[28] = target: Human immunodeficiency virus type 1 reverse transcriptase (Human immunodeficiency virus 1, UniProt Q72547, K103N); test: Inhibition of Human immunodeficiency virus reverse transcriptase K103N mutant by SPA assay; method in brief: as §5
[29] = system: Human immunodeficiency virus; test: Antiviral activity against Human immunodeficiency virus expressing reverse transcriptase Y181C mutant infected in human MT4 cells by p24 antigen assay in the presence of 10% FBS; format: functional; conditions: Human immunodeficiency virus 1, MT4; read-out: CIC95; method in brief: as §3
[30] = Half life in Sprague-Dawley rat at 10 mg/kg, po and 2 mg/kg, iv; format: ADME, organism-based; conditions: in vivo; method in brief: as §2
[31] = system: Human immunodeficiency virus; test: Antiviral activity against Human immunodeficiency virus expressing wild type reverse transcriptase infected in human MT4 cells by p24 antigen assay in the presence of 50% normal human serum; format: functional; conditions: Human immunodeficiency virus 1, MT4; read-out: CIC95; method in brief: as §4
[32] = Bioavailability in Beagle dog at 1 mg/kg, po and 0.25 mg/kg, iv; format: ADME, organism-based, Canis lupus familiaris; conditions: in vivo; method in brief: as §2
Canis familiaris [33] = test: Dose normalised AUC in Beagle dog at 1 mg/kg, po by LC-MS analysis; format: ADME, organism-based, Canis lupus familiaris; design: dose 1 mg/kg, route oral; conditions: in vivo; method in brief: as §2
[34] = Half life in Beagle dog at 0.125 mg/kg, iv; format: ADME, organism-based, Canis lupus familiaris; design: dose 0.125 mg/kg, route intravenous; conditions: in vivo; method in brief: as §2
[35] = Volume of distribution in Beagle dog at 0.125 mg/kg, iv; format: ADME, organism-based, Canis lupus familiaris; design: dose 0.125 mg/kg, route intravenous; conditions: in vivo; method in brief: as §2
[36] = Plasma clearance in Beagle dog at 0.125 mg/kg, iv; format: ADME, organism-based, Canis lupus familiaris; design: dose 0.125 mg/kg, route intravenous; method in brief: as §2

Compound | bioavailability [6] [%] | IC95 [8] [nM] | Ki [9] [nM] | clearance [12] [mL/min/kg] | IC95 [15] [nM] | Vd [16] [L/kg] | Activity (MT4) | Ki [19] [nM] | solubility [22] [µg/mL] | AUC/dose (Rattus norvegicus) [µM·h] | Ki [28] [nM] | IC95 [29] [nM] | half-life [30] [h] | IC95 [31] [nM] | other results
N#Cc1cc(Cl)cc(Oc2c(Cl)ccc3c2cnn3Cc2n[nH]c3ncccc23)c1 [MK-6186] | 76 | 15 | 0.34 | 18 | 11 | 10.5 | Non-toxic | 0.6 | < 0.1 | 1.6 | 0.58 | 58 | 7.6 | 64 | inhibition [1]: Active; inhibition [2]: inactive; inhibition [3]: Active; inhibition [4]: Active; inhibition [5]: Active; inhibition [7]: Active; half-life [10]: 12.8 h; inhibition [11]: inactive; clearance [13]: 6.1 mL/min/kg; inhibition [14]: Active; inhibition [17]: Active; AUC/dose (Canis familiaris [18]): 2.3 µM·h; bioavailability [20]: 48%; inhibition [21]: Active; inhibition [23]: Active; inhibition [24]: Active; Vd [25]: 6 L/kg; inhibition [26]: Active; inhibition [27]: Active
N#Cc1cc(Cl)cc(Oc2cc(OCc3n[nH]c4ncccc34)ccc2Cl)c1 | 7.5 | 15 | 0.12 | – | 10 | – | Non-toxic | 0.23 | < 0.1 | 0.1 | 0.22 | 22 | – | 52 | bioavailability [32]: 3%; AUC/dose (Canis familiaris [33]): 0.14 µM·h
N#Cc1cc(Cl)cc(Oc2c(Cl)ccc3c2nnn3Cc2n[nH]c3nc(N)ccc23)c1 | < 1 | 5.8 | 1.1 | 11.9 | 3 | 4.4 | Non-toxic | 1.2 | – | 0.02 | 0.94 | 37 | 4.7 | 36 | half-life [34]: 12.8 h; Vd [35]: 0.65 L/kg; clearance [36]: 2.2 mL/min/kg
N#Cc1cc(Cl)cc(Oc2c(Cl)ccc3c2c(Cl)nn3Cc2n[nH]c3ncccc23)c1 | – | > 2000 | 46 | – | > 500 | – | Non-toxic | 42 | – | – | 28 | > 2000 | – | > 5000 | –
NCc1cc(Cl)cc(Oc2c(Cl)ccc3c2nnn3Cc2n[nH]c3ncccc23)c1Cl | – | 232 | – | – | 57 | – | Non-toxic | – | – | – | – | 418 | – | 281 | –
N#Cc1cc(Cl)cc(Oc2c(Cl)ccc3c2[nH]c(=O)n3Cc2n[nH]c3ncccc23)c1 | – | – | > 300 | – | > 833 | – | Non-toxic | > 300 | – | – | > 600 | – | – | > 833 | –
